Measured values as given in the array DNA melting data of Ke et al. (doi:10.1101/2024.01.08.574731).

What was measured:
[1] = folding enthalpy; higher = less favourable; fluorescence melt of hairpins on a sequencing array, two-state fit; conditions: sodium 0.088 M
Summary of the method: (§1)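 Two-state fits, bootstrapped, provided melting temperature and folding enthalpy from Cy3 fluorescence normalised to pre-quench Cy3 and to control constructs. Library hairpins with annealed Cy3 and quencher oligos were imaged on a sequenced MiSeq flow cell in 50 mM Na-HEPES pH 8.0, 25 mM NaCl, at 2.5 °C intervals up to 60 °C. Four replicates were combined with inverse-variance weighting. A 9.35 °C upward shift was applied to fitted temperatures to match UV melts.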

[2] = melting temperature; fluorescence melt of hairpins on a sequencing array, two-state fit, raised by 9.35 °C to match UV melts; conditions: sodium 0.088 M
Summary of the method: as §1

| Sequence | folding enthalpy [1] [kcal/mol] | Tm [2] [°C] |
| --- | --- | --- |
| GGCCAGGGAAACCCGGCC ((((.((....)).)))) | -40.9 | 62.1 |
| GGCCATCGAAAGATCGCC (((.(((....))).))) | -33.6 | 46.8 |
| GGCCATGGAAACATAGCC (((.(((....))).))) | -31.5 | 40.8 |
| GGCCATGGAAACATGGTC (.(((((....))))).) | -36.2 | 54.9 |
| GGCCCAGGAAACCGAGCC (((.(.(....).).))) | -15.7 | 36.9 |
| GGCCCAGGAAACTGAGCC (((.(((....))).))) | -32.4 | 49 |
| GGCCCCGAAAGGGAAGCC ((((((....)))..))) | -28.2 | 55.4 |
| GGCCCCGAAAGGGCGCC ((((((....))).))) | -18.5 | 68.6 |
| GGCCCCGAAAGGGCGGCC ((((((....)))..))) | -16.9 | 64.7 |
| GGCCCCGAAAGGGTGGCC ((((((....)))..))) | -22.7 | 61.6 |
| GGCCCCGGAAACGAGGCC ((((.((....)).)))) | -38.4 | 57.5 |
| GGCCCGGCGAAAGCCGCC (((..(((....)))))) | -7.68 | 37 |
| GGCCCGGGAAACCGAGCC (((.(((....))).))) | -46 | 54.2 |
| GGCCCTACGAAAGTAGCC (((..(((....)))))) | -15.3 | 31 |
| GGCCCTGCGAAAGCAGCC (((..(((....)))))) | -8.71 | 36.9 |
| GGCCCTGGAAACGGGGTC (.(((.(....).))).) | -30.9 | 49 |
| GGCCGACGAAAGTCGCC (((.(((....)))))) | -14.4 | 60.2 |
| GGCCGAGGAAACTCGGTC (.(((((....))))).) | -31.4 | 64.4 |
| GGCCGCGAAAGCGACGCC ((((((....)))..))) | -16.9 | 66.4 |
| GGCCGCGAAAGCGTAGCC ((((((....)))..))) | -22.5 | 61 |
| GGCCGGCCGAAAGGCGCC (((..(((....)))))) | -15.1 | 57.3 |
| GGCCGGGCGAAAGCCGCC (((..(((....)))))) | -18.1 | 57.7 |
| GGCCGGGGAAACCTGGCC ((((.((....)).)))) | -38.4 | 68 |

| Sequence | folding enthalpy [1] [kcal/mol] | Tm [2] [°C] |
| --- | --- | --- |
| GGCCGGGGAAACTCGGCC (((((.(....).))))) | -40 | 68.4 |
| GGCCGGTCGAAAGACGCC (((..(((....)))))) | -21.9 | 48.4 |
| GGCCGTCGAAAGACAGCC (((.(((....))).))) | -35.1 | 58.4 |
| GGCCGTGGAAACACAGCC (((.(((....))).))) | -36.8 | 50.1 |
| GGCCTAGGAAACTAGGTC (.(((((....))))).) | -33.7 | 51.6 |
| GGCCTCGAAAGAGATGCC ((((((....)))..))) | -24.1 | 46.8 |
| GGCCTCGAAAGAGCCGCC ((((((....)))..))) | -20.3 | 57.2 |
| GGCCTCGAAAGAGGGGCC ((((((....)))..))) | -23 | 54.9 |
| GGCCTCGCGAAAGCGGCC (((..(((....)))))) | -17.5 | 59.4 |
| GGCCTCGGAAACAAGGCC (((((.(....).))))) | -34.5 | 51.9 |
| GGCCTCGGAAACGAGGTC (.(((((....))))).) | -28.2 | 64.7 |
| GGCCTGACGAAAGTCGCC (((..(((....)))))) | -16.3 | 44 |
| GGCCTGGCGAAAGCCGCC (((..(((....)))))) | -15.5 | 48.7 |
| GGCCTGGGAAACCAGGTC (.(((((....))))).) | -33 | 58.5 |
| GGCCTTGGAAACAAAGCC (((.(((....))).))) | -25.8 | 38.9 |
| GGCCTTGGAAACGAGGTC (.(((.(....).))).) | -31.3 | 43.2 |
| GGCGAACGAAAGTTGCC (((.(((....)))))) | -36.5 | 56.9 |
| GGCGACCCGAAAGGGGCC (((..(((....)))))) | -13.1 | 54.6 |
| GGCGACGAAAGTCATGCC ((((((....)))..))) | -27.2 | 52.5 |
| GGCGACGAAAGTCGAGCC ((((((....)))..))) | -15.9 | 55.8 |
| GGCGACGAAAGTCGCGCC ((((((....)))..))) | -6.6 | 65.8 |
| GGCGACGAAAGTCTAGCC ((((((....)))..))) | -28.6 | 54.5 |
